# T cruzi HTS: blocks T. cruzi growth inside host cells; AID 651903; intracellular Trypanosoma cruzi in host cells, plate reader; 22,000 tested, 4.9% active; activity score (inhibition), % at 5.01 µM; in the data active = activity score above about 55%;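 also: parasites and compound incubated about four days before reading; 0% = median of neutral control wells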
# YB-1 expr inh: YB-1 expression inhibition; U2OS, qRT-PCR YB-1 vs CDIP delta delta Cp, 16 h; stronger effect = higher value; zero = DMSO, each unit about twofold; delta delta Cp (YB-1 minus CDIP) (concentration not given with the values); 30,000 tested, 0.37% active;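 active = delta delta Cp rounded down to an integer at or above 3, about 3 SD of DMSO wells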;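 also: higher means less YB-1 transcript or more CDIP transcript relative to DMSO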
# INS-1E rescue: INS-1E beta cell protection from cytokine death. protection from cytokine-induced ATP loss, % at 10 µM. 20,000 tested, 0.1% active. INS-1E cytokine-induced death, ATP luminescence, 48 h; normalised: neutral wells 0, positive control 100;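 active = mean replicate protection from cytokine-induced ATP loss at least 50% and at least 75% of replicates each reaching 50%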
#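 Material: INS-1E rat cells; Quantity: 8000 cells/well; Buffer or medium: phenol-red-free RPMI with 5% fetal bovine serum; Probe or stimulus: cytokine cocktail of IFN-γ, TNF-α and IL-1β; Compound dosing: single test concentration per compound, delivered by pin transfer; Incubation: 48 h co-treatment, 10 min post-lysis read; Signal: CellTiter-Glo luminescence.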
# Numbers without * were called inactive; ? = inconclusive; . = no result shown. Many of the other results were omitted from the sample, so hits are more common in it than they were.
SMILES,T cruzi HTS,YB-1 expr inh,INS-1E rescue
COc1ccc(S(=O)(=O)Nc2ccc3c(c2)CC(=O)N([C@@H](C)CO)C[C@H](C)[C@@H](CN(C)S(=O)(=O)c2ccc(OC)cc2)O3)cc1,9,-0.17,1
C[C@@H]1CN([C@H](C)CO)C(=O)c2cccc(NC(=O)NC3CCCCC3)c2O[C@H]1CN(C)Cc1ccccc1,23,-0.23,8
C[C@@H]1CN([C@H](C)CO)C(=O)c2cccc(NC(=O)Nc3ccccc3)c2O[C@@H]1CN(C)C(=O)Nc1ccc(F)cc1,-3,0.16,3
C[C@H](CO)N1C[C@H](C)[C@H](CN(C)CC2CCCCC2)Oc2ccc(NC(=O)Nc3ccc(C(F)(F)F)cc3)cc2CC1=O,60*,0.18,-79
C[C@@H]1CN([C@H](C)CO)C(=O)Cc2cc(NC(=O)c3ccncc3)ccc2O[C@H]1CN(C)Cc1ccc(C(=O)Nc2ccccc2N)cc1,20,-0.042,-22
C[C@@H]1CN([C@H](C)CO)C(=O)Cc2cc(NS(=O)(=O)c3ccc(F)cc3)ccc2O[C@H]1CN(C)Cc1ccc(C(=O)Nc2ccccc2N)cc1,47,-0.46,-8
Cc1noc(C)c1S(=O)(=O)Nc1ccc2c(c1)CC(=O)N([C@H](C)CO)C[C@@H](C)[C@H](CN(C)Cc1ccc(C(=O)Nc3ccccc3N)cc1)O2,28,-0.45,-2
C[C@H]1CN([C@@H](C)CO)C(=O)c2cc(NC(=O)Cc3cn(C)c4ccccc34)ccc2O[C@H]1CN(C)C(=O)Nc1ccc(C(F)(F)F)cc1,19,-1.7,-1
Cc1ccc(S(=O)(=O)Nc2ccc3c(c2)C(=O)N([C@H](C)CO)C[C@@H](C)[C@H](CN(C)Cc2ccc(C(=O)O)cc2)O3)cc1,-25,-0.16,5
NC(=O)CSc1nc2c(c(=O)n1-c1ccccc1)C1=C(CCC1)C2,.,-0.36,.
COc1ccc(NC(=O)Nc2ccc3c(c2)CC(=O)N([C@@H](C)CO)C[C@H](C)[C@@H](CN(C)Cc2ccc(-c4ccccc4)cc2)O3)cc1,21,0.12,3
C[C@H]1CN([C@@H](C)CO)C(=O)Cc2cc(NC(=O)Nc3ccccc3)ccc2O[C@H]1CN(C)S(=O)(=O)c1ccc(Cl)cc1,-5,0.064,-2
C[C@H](CO)N1C[C@H](C)[C@@H](CN(C)Cc2ccc(C(=O)Nc3ccccc3N)cc2)Oc2c(NS(=O)(=O)c3ccccc3)cccc2C1=O,51,-0.95,-4
C[C@@H]1CN([C@@H](C)CO)C(=O)c2cccc(NC(=O)Nc3ccc(C(F)(F)F)cc3)c2O[C@H]1CN(C)Cc1ccc2c(c1)OCO2,90*,-0.18,-60
C[C@@H]1CCCCO[C@@H](CN(C)C(=O)CCCN(C)C)[C@@H](C)CN([C@H](C)CO)C(=O)c2cc(NS(=O)(=O)c3ccccc3)ccc2O1,0,-0.018,5
C[C@H]1CN([C@@H](C)CO)C(=O)c2cccc(NC(=O)c3nc4ccccc4s3)c2O[C@H]1CN(C)S(=O)(=O)c1ccccc1,77*,-0.17,-39
C[C@@H]1CN([C@@H](C)CO)C(=O)c2cc(NS(=O)(=O)c3ccc(F)cc3)ccc2O[C@@H]1CN(C)Cc1ccc(C(F)(F)F)cc1,?,0.00013,-31
C[C@@H]1CN([C@H](C)CO)C(=O)Cc2cc(N(C)C)ccc2O[C@H]1CN(C)Cc1ccc2c(c1)OCO2,69*,-0.26,-8
C[C@H](CO)N1C[C@H](C)[C@@H](CN(C)Cc2ccc(Cl)c(Cl)c2)Oc2c(NC(=O)Nc3ccc(C(F)(F)F)cc3)cccc2C1=O,82*,-0.046,-40
CC(C)NC(=O)Nc1ccc2c(c1)C(=O)N([C@H](C)CO)C[C@H](C)[C@H](CN(C)CC1CCCCC1)OCCCC[C@@H](C)O2,-12,0.16,-13
C[C@@H]1CN([C@@H](C)CO)C(=O)c2cccc(NC(=O)c3nc4ccccc4s3)c2O[C@H]1CN(C)S(=O)(=O)c1ccc(Cl)cc1,32,-0.055,-30
C[C@@H]1CN([C@H](C)CO)C(=O)Cc2cc(NC(=O)C3CC3)ccc2O[C@H]1CN(C)Cc1ccc(C(=O)Nc2ccccc2N)cc1,19,-0.24,-2
C[C@H]1CN([C@@H](C)CO)C(=O)c2cc(NC(=O)Nc3ccc(C(F)(F)F)cc3)ccc2O[C@@H]1CN(C)Cc1ccc(-c2ccccc2)cc1,-9,-0.11,-12
C[C@H](CO)N1C[C@H](C)[C@H](CN(C)C(=O)Nc2cccc3ccccc23)Oc2ncc(-c3cc4ccccc4o3)cc2C1=O,71*,0.48,.
Cc1noc(C)c1NC(=O)Nc1ccc2c(c1)C(=O)N([C@H](C)CO)C[C@H](C)[C@@H](CN(C)Cc1ccc(C(F)(F)F)cc1)OCCCC[C@@H](C)O2,.,0.21,21
SMILES,T cruzi HTS,YB-1 expr inh,INS-1E rescue
C=C1C(=O)OC2/C=C(\CO)C(OC(C)=O)C/C=C(/C)CC(OC(=O)/C(C)=C\CO)C12 (stereo not given),.,4.7*,.
C[C@@H]1CN([C@H](C)CO)C(=O)Cc2cc(NS(=O)(=O)c3ccc(Cl)cc3)ccc2O[C@H]1CN(C)Cc1ccc2c(c1)OCO2,64*,0.36,-6
C[C@H]1CN([C@@H](C)CO)C(=O)c2cccc(NC(=O)Nc3ccc4c(c3)OCO4)c2O[C@H]1CN(C)Cc1ccc2c(c1)OCO2,-17,-0.52,-12
C[C@H](CO)N1C[C@H](C)[C@H](CN(C)Cc2ccc(C(=O)O)cc2)Oc2c(NC(=O)Nc3ccc(C(F)(F)F)cc3)cccc2C1=O,-11,-0.27,-8
C[C@H]1CN([C@@H](C)CO)C(=O)Cc2cc(NC(=O)Nc3ccc(F)cc3)ccc2O[C@@H]1CN(C)Cc1ccc(-c2ccccc2)cc1,37,0.24,-11
C[C@H]1CN([C@@H](C)CO)C(=O)Cc2cc(NC(=O)Cn3cnnn3)ccc2O[C@H]1CN(C)S(=O)(=O)c1cn(C)cn1,-11,-0.0013,-2
C[C@H](CO)N1C[C@H](C)[C@H](CN(C)Cc2ccc(-c3ccccc3)cc2)Oc2ccc(NC(=O)Cc3ccccc3)cc2CC1=O,47,0.23,-18
COc1ccc(Cc2nnc(SCC(=O)Nc3ccc(OC)cc3)o2)cc1,.,-0.36,.
C[C@@H]1CCCCO[C@H](CN(C)C(=O)Nc2ccc(F)cc2)[C@@H](C)CN([C@H](C)CO)C(=O)c2cc(NS(=O)(=O)c3ccc(Cl)cc3)ccc2O1,6,0.2,9
COc1ccc(S(=O)(=O)N(C)C[C@H]2Oc3ccc(NC(=O)Nc4ccccc4)cc3CC(=O)N([C@@H](C)CO)C[C@@H]2C)cc1,-9,0.31,14
C[C@@H]1CCCCO[C@@H](CN(C)Cc2ccc(C(F)(F)F)cc2)[C@@H](C)CN([C@H](C)CO)C(=O)c2cc(NS(=O)(=O)c3cccs3)ccc2O1,64*,-0.3,-74
C[C@H]1CN([C@@H](C)CO)C(=O)Cc2cc(NC(=O)Cc3ccccc3)ccc2O[C@H]1CN(C)C(=O)Nc1ccccc1,-6,-0.09,9
COc1ccc(NC(=O)N(C)C[C@@H]2Oc3ccc(NC(=O)NC4CCCCC4)cc3C(=O)N([C@H](C)CO)C[C@H]2C)cc1,-9,-0.25,6
COc1ccc(CN(C)C[C@H]2Oc3ccc(NC(=O)Nc4ccc(OC)cc4)cc3CC(=O)N([C@@H](C)CO)C[C@H]2C)cc1,7,0.057,0
C[C@H](CO)N1C[C@H](C)[C@@H](CN(C)Cc2ccc3c(c2)OCO3)Oc2c(NC(=O)Nc3ccc(F)cc3)cccc2C1=O,60*,0.31,-8
C[C@H](CO)N1C[C@H](C)[C@H](CN(C)S(=O)(=O)c2ccc(Cl)cc2)Oc2ccc(NS(=O)(=O)c3ccc(Cl)cc3)cc2C1=O,64*,0.16,.
C[C@@H]1CN([C@H](C)CO)C(=O)c2cccc(NC(=O)c3nc4ccccc4s3)c2O[C@H]1CN(C)Cc1ccc(C(=O)Nc2ccccc2N)cc1,79*,-0.27,18
COc1ccc(S(=O)(=O)N(C)C[C@H]2Oc3ccc(NS(=O)(=O)c4cn(C)cn4)cc3CC(=O)N([C@@H](C)CO)C[C@H]2C)cc1,-22,0.061,4
